# Shown are actives, neighbours in structure and some others; about 1.7% of the full set was active somewhere.
# TPT1 inhibitor – C. albicans TPT1 enzyme inhibition; inhibition, % at 5 µM; recombinant caTPT1, FP RNA substrate dephosphorylation; AID 1962; 300,000 tested, 0.81% active;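 active means inhibition above the mean of all tested compounds plus 3 SD, set per screening campaign, cut at about 24% in these data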;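 further: plate controls were DMSO alone for no effect and ferristatin control at 100 nM for full effect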
# HNF4A DNA FP – change in binding of human HNF4 alpha to DNA. HNF4a-FITC DNA binding, fluorescence polarization, 1 h. 360,000 tested, 0.3% active. AID 1224865. activity change, % at 10 µM; in the data active means activity change above about 30%, passing the limit was not always enough
# CSN deneddyl inh – CSN deneddylation inhibition; Q92905; 360,000 tested, 0.38% active; Purified CSN, SCF-Nedd8-OG deneddylation, fluorescence polarization; AID 651999; inhibition, % at 12.5 µM;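 active means pattern-corrected inhibition above about 35%, with an unprinted fluorescence ratio check between 0.5 and 1.5, limit read from the data, passing the limit was not always enough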;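 further: 0% = enzyme with substrate and 100% = substrate without enzyme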
#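 Material: human Csn5 produced in HEK293T cells; Input: enzyme 0.24 nM; Reagent: SCFSkp2-Nedd8OG substrate at 10 nM final; Dosing: 12.5 µM compound; Incubation: 90 min reaction at room temperature; Detection: fluorescence polarization of the substrate; Evaluation: % inhibition of substrate cleavage by Csn5; Control set: substrate-only high control, full reaction low control.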
# Rev-erbA mod – modulators of human Rev-erb alpha DNA binding; Rev-erbα–FITC-DNA binding, fluorescence polarization, 90 min; AID 1259318; P20393; activity, % at 10 µM; 370,000 tested, 0.79% active;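 active means activity above about 14%, limit read from the data; passing the limit was not always enough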;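 further: 0% = DMSO wells with 35 nM protein and 100% = DMSO wells with 750 nM protein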
# Target sequence (P20393 whole entry, looked up): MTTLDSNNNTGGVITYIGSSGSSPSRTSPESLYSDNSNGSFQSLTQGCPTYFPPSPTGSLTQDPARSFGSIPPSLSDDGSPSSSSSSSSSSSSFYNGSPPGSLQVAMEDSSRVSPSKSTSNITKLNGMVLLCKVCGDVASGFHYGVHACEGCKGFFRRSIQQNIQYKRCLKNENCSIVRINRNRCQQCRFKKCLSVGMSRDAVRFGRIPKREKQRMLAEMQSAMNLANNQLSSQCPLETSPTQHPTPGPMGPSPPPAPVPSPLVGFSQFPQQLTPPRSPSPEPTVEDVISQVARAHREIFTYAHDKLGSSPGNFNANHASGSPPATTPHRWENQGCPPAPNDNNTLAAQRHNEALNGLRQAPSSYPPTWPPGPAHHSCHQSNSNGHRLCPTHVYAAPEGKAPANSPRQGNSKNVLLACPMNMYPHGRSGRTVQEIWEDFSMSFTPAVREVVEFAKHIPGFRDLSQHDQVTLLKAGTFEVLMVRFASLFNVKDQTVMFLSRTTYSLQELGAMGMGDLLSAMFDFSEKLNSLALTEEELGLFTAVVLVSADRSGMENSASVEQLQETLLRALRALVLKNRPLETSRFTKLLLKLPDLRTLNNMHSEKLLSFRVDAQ
# NR1D1 mod conf – confirmation of modulators of human Rev-erb alpha DNA binding; shares compounds with Rev-erbA mod; Rev-erb alpha FITC-DNA binding, fluorescence polarization, 90 min; activation, % at 25 µM; 3,000 tested, 61% active;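 active means activation at or above a set limit, or at least 3 SD above the negative control mean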;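 further: 0% = 35 nM protein with DMSO and 100% = 750 nM protein high control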
# RORg DNA counter – RORgamma DNA-binding activity, dose-response counter-screen; 910 tested, 8% active; AID 1259320; IC50, µM; shares compounds with Rev-erbA mod; purified RORgamma protein-FITC-DNA binding, fluorescence polarization;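 active means Compounds whose fitted half-maximal concentration for disrupting protein-DNA binding is below 10 micromolar; the record names Rev-erb in its text, so the target is in doubt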
# An asterisk follows results filed as active; i = inactive; · = not tested or not shown; + = active, no number.
SMILES,TPT1 inhibitor,HNF4A DNA FP,CSN deneddyl inh,Rev-erbA mod,NR1D1 mod conf,others
O=C(OCc1cn(Cc2cccc(Cl)c2)nn1)N1CCOCC1,·,·,·,1,·,
COc1ccccc1C(=O)Nc1nc2ccccc2s1,2,2,2,34*,41*,RORg DNA counter=>40
CCc1sc(C(=O)Nc2ccc(N3CCOCC3)cc2)cc1C,·,11,-2,5,·,
CCCCCCCCN1C(=O)[C@@H](CC(=O)NCCCOC)C[C@@]2(C(=O)OC)C1=C[C@H](C(C)(C)C)O[C@@H]2C,·,·,·,2,·,
O=C(CCn1nnc2ccccc21)Nc1nnc(COc2ccccc2F)s1,0,3,8,1,·,
Cc1ccc(C2=NN(S(=O)(=O)c3ccccc3)C(c3ccco3)C2)cc1 (centres undefined),·,4,-2,-3,·,
O=c1[nH]cnc2c1sc1nc(-c3ccccc3)c3c(c12)CCCC3,1,-1,4,18*,9,
COC(=O)/C=C1\OC(C)c2ccccc21 (centres undefined),·,·,·,3,·,
Cc1c(C(=O)O)cnc2cc(-c3ccc(Cl)cc3)nn12,-3,3,-1,-7,·,
Cc1[nH]nc2nc(SCC(=O)NC3CCCCC3)n(-c3ccc(Br)cc3)c(=N)c12,-1,-2,9,64*,65*,RORg DNA counter=i
C[n+]1ccc(/C=C/c2ccc(Br)cc2)cc1,1,-2,1,1,·,
COc1ccc(-c2nsc3c(N4CCN(S(=O)(=O)c5ccccc5F)CC4)ncnc23)cc1,-1,-2,0,32*,13,
CCOC(=O)c1c(C)c(C#N)c2c3ccccc3ccn12,6,-2,-3,58*,17*,
CC1CC(C)CN(S(=O)(=O)c2ccc3c(c2)n(C)c(=O)c(=O)n3C)C1 (centres undefined),0,-2,-2,66*,0,
NS(=O)(=O)c1ccc(CCNC(=O)c2cc(-c3ccccn3)nc3ccc(Br)cc23)cc1,-2,-5,-11,34*,30*,RORg DNA counter=>40
COc1cc(C(=O)N2CCC(NC(=O)C(Cc3ccc(C)cc3)NC(C)=O)CC2)cc(OC)c1OC (centres undefined),-3,-4,3,1,·,
Cc1cc(Br)ccc1OCCN1CCCC1,-3,0,8,-4,·,
CCc1ccc2cc(C)cnc2n1,·,-2,-5,-4,·,
O=C(NCc1ccccc1Cl)c1ccc2c(=O)n(CCCN3CCCC3=O)c(=S)[nH]c2c1,-1,3,-3,29*,18*,
Cc1cccc2c(C(=O)n3cccn3)cc(-c3ccccc3Cl)nc12,3,4,-8,31*,7,
CCCCOc1cccc(C2C(C(=O)c3ccc(C)o3)=C(O)C(=O)N2c2nnc(C)s2)c1 (centres undefined),·,-10,6,18*,18*,
CCOC(=O)C1CCN(S(=O)(=O)c2ccc(-c3ccc(=O)[nH]n3)o2)CC1,-7,-2,-4,6,·,
O=[N+]([O-])c1ccc(CN2CCOCCOCCN(Cc3ccc([N+](=O)[O-])cc3Cl)CCOCC2)c(Cl)c1,·,·,·,-3,·,
CC(C)c1ccc(S(=O)(=O)c2cc3cc(Br)ccc3oc2=O)cc1,-2,-5,-10,19*,15,
C[n+]1c2cc(N)ccc2cc2ccc(N)cc21,·,-99,-74,51*,29*,RORg DNA counter=>40
SMILES,TPT1 inhibitor,HNF4A DNA FP,CSN deneddyl inh,Rev-erbA mod,NR1D1 mod conf,others
Nc1nc2c(c(=O)[nH]1)N(C=O)C(CNc1ccc(C(=O)N[C@@H](CCC(=O)O)C(=O)O)cc1)CN2 (some centres undefined),·,·,·,-7,·,
O=[N+]([O-])c1cncc2[nH]cnc12,·,·,·,0,·,
CC1=[N+](C)N(c2ccccc2)C(=O)C1N=Cc1ccccc1Cl (centres undefined),-1,-2,-7,1,·,
COc1ccc(S(=O)(=O)Nc2ccc3c(c2)OCO3)cc1,1,-3,3,-4,·,
O=C1c2cccc3cccc(c23)C(=O)N1OS(=O)(=O)c1ccccc1,3,-2,-2,59*,10,
Cc1cc(=O)n2c(sc3ccccc32)c1C#N,3,2,-5,39*,21*,
Cc1cc(C)n2nc(-c3ccc(Br)cc3)cc2n1,2,-1,2,27*,3,
Cc1cc(C)c2c(n1)nn1c(N3CCN(c4ccccc4)CC3)cc(C)nc21,5,-2,5,40*,26*,
Cc1cc(C)nc(NC(=S)N2CCN(c3ncc(C(F)(F)F)cc3Cl)CC2)c1,·,·,·,0,·,
O=C1NC(=S)SC1=Cc1ccc2c(c1)OCO2,·,-1,5,-3,·,
COc1ccccc1OCCSc1nc2ccccc2c(=O)[nH]1,-1,-3,2,14,·,
O=S(=O)(Nc1nc2ccccc2nc1N1CCN(c2ccccc2)CC1)c1ccc(F)cc1,-2,-11,-3,2,·,
Cc1sc2c(c1C)c(=O)n(-c1ccc(Cl)cc1)c(=O)n2Cc1cc(=O)n2ccccc2n1,1,6,4,37*,27*,
Cc1c(C(C)(C)C)sc(=NC(=O)c2ccccc2O)n1C,0,-2,2,21*,-10,
O=C1c2c(Br)c(Br)c(Br)c(Br)c2C(=O)N1c1ccccn1,-1,-5,9,276*,391*,RORg DNA counter=>40
CCC(c1nc2ccccc2[nH]1)n1c(C)nc2ccccc21 (centres undefined),·,·,·,-1,·,
CC(C)NC(=O)C1CCN(c2cncnc2)CC1,·,·,·,-6,·,
COc1ccc(C(=O)N(C)[C@H]2C[C@H]3c4[nH]c5c(-c6ccccc6)cccc5c4CCN3C(=O)[C@H]2[C@H](C)O)cc1,·,·,·,0,·,
CCC(C)(C)NC(=O)CN(Cc1ccc2c(c1)OCO2)C(=O)CCC(=O)Nc1ccccn1,0,2,-2,27*,5,
COc1cccc(CNC(=O)Cn2c(=O)c3cccn3c3ccccc32)c1,1,1,3,19*,-4,
CCCCNC(=O)c1cc2nc(-c3ccc(OC)cc3)cc(C(F)(F)F)n2n1,·,2,-1,-4,·,
O=c1c(=O)n2c(nn1Cc1ccc(F)cc1)sc1ccccc12,-4,1,2,33*,20*,
Cc1nc(SCC(=O)NCCc2ccccc2)c2oc3ccccc3c2n1,-4,-1,-3,+,+,RORg DNA counter=>40
Cc1cc(=O)oc2c(C)cc(C(C)(C)C)cc12,·,-4,6,27*,26*,
COC(=O)[C@]12C[C@H](CC(=O)N3CCCCC3)C(=O)N(Cc3ccc(Cl)cc3Cl)C1=C[C@H](C(C)C)O[C@@H]2C1CC1,·,·,·,-4,·,
CCOC(=O)C1Nc2ccc(C(F)(F)F)cc2C2c3ccccc3CC12 (centres undefined),-6,1,-1,36*,14,
CC(C)(C)S(=O)N1C[C@@H]2CC(=O)C(c3ccccc3)=C2[C@H]1CCO (some centres undefined),·,·,·,1,·,

# Screening data as filed in PubChem.
